According to ChEMBL document CHEMBL3351274, “Sensitization of tumor necrosis factor-related apoptosis-inducing ligand (TRAIL)-resistant primary prostate cancer cells by isoegomaketone from Perilla frutescens” (J Nat Prod, 2014):
Active and inactive are the calls of the source. The rule behind the calls is not given here.

What was measured:
[1] = Induction of apoptosis in human RC-58T/h/SA#4 cells assessed as Bcl-2 activation at 20 uM after 24 hrs by immunoblotting analysis relative to untreated control; assay type: functional
Summary of the method: (§1)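 Cells grown in DMEM/10% FBS at 37 °C, 5% CO2, then treated 24 h with compound (20 μM) with or without TRAIL (100 ng/mL). Whole lysates were used for Bax and Bcl-2. Cytosolic and mitochondrial fractions were prepared with a mitochondria isolation kit for AIF and cytochrome c. Blotting used 10 μg protein/lane, 12% SDS-PAGE, nitrocellulose, overnight primary antibody at 4 °C and ECL detection.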

[2] = Induction of apoptosis in human RC-58T/h/SA#4 cells assessed as cytochrome C level in cytosol at 20 uM after 24 hrs by immunoblotting analysis relative to untreated control; assay type: functional; summary of the method: as §1
Homo sapiens [3] = organism: Homo sapiens; test: Induction of apoptosis in human RC-58T/h/SA#4 cells assessed as cytochrome C level in mitochondria at 20 uM after 24 hrs by immunoblotting analysis relative to untreated control; assay type: functional, cell-based; summary of the method: as §1
[4] = Induction of apoptosis in human RC-58T/h/SA#4 cells assessed as DR4 expression at 5 uM after 24 hrs by immunoblotting analysis relative to untreated control; assay type: functional
[5] = Induction of apoptosis in human RC-58T/h/SA#4 cells assessed as DR5 expression at 40 uM after 24 hrs by immunoblotting analysis relative to untreated control; assay type: functional
[6] = Induction of apoptosis in human RC-58T/h/SA#4 cells assessed as DR4 expression at 20 uM after 3 hrs by immunoblotting analysis relative to untreated control; assay type: functional
[7] = Induction of apoptosis in human RC-58T/h/SA#4 cells assessed as DR4 expression at 20 uM after 12 hrs by immunoblotting analysis relative to untreated control; assay type: functional
[8] = Induction of apoptosis in human RC-58T/h/SA#4 cells assessed as DR5 expression at 20 uM after 6 hrs by immunoblotting analysis relative to untreated control; assay type: functional
[9] = Induction of apoptosis in human RC-58T/h/SA#4 cells assessed as DR5 expression at 20 uM after 12 hrs by immunoblotting analysis relative to untreated control; assay type: functional
[10] = Sensitization of TRAIL-induced apoptosis in human RC-58T/h/SA#4 cells assessed as procaspase-8 activation at 20 uM after 24 hrs by immunoblotting analysis in presence of Dr5 Fc chimera relative to untreated control; assay type: functional
Summary of the method: (§2)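 Cells pretreated 2 h with 100 ng/mL DR5 Fc chimera, then given 20 μM compound and/or 100 ng/mL TRAIL for 24 h. Total lysates immunoblotted (12% SDS-PAGE, nitrocellulose) for caspase-3, -8, -9 and PARP cleavage, with HRP secondary and ECL detection.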

[11] = Sensitization of TRAIL-induced apoptosis in human RC-58T/h/SA#4 cells assessed as procaspase-9 activation at 20 uM after 24 hrs by immunoblotting analysis in presence of Dr5 Fc chimera relative to untreated control; assay type: functional; summary of the method: as §2
[12] = Sensitization of TRAIL-induced apoptosis in human RC-58T/h/SA#4 cells assessed as PARP cleavage at 20 uM after 24 hrs by immunoblotting analysis in presence of Dr5 Fc chimera relative to untreated control; assay type: functional; summary of the method: as §2
Homo sapiens [13] = organism: Homo sapiens; test: Induction of apoptosis in human RC-58T/h/SA#4 cells assessed as CHOP expression after 3 to 24 hrs by immunoblotting analysis relative to untreated control; assay type: functional, cell-based
Summary of the method: (§3)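 RC-58T/h/SA#4 cells seeded at 5 × 10^4 cells/mL and cultured 24 h, then given compound across a concentration series or at fixed dose over a time course. Lysates were quantified by BCA. 10 μg protein/lane run on 12% SDS-PAGE and transferred to nitrocellulose. Blots probed for p53, CHOP and β-actin with HRP secondary and ECL.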

[14] = Induction of apoptosis in human RC-58T/h/SA#4 cells assessed as p53 expression at 2.5 uM after 24 hrs by immunoblotting analysis relative to untreated control; assay type: functional; summary of the method: as §3
[15] = Induction of apoptosis in human RC-58T/h/SA#4 cells assessed as p53 expression at 5 uM after 24 hrs by immunoblotting analysis relative to untreated control; assay type: functional
Summary of the method: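 RC-58T/h/SA#4 cells (DMEM, 10% FBS, 37 °C, 5% CO2) exposed to the compound over a concentration range or time course. Lysates run on 12% SDS-PAGE at 10 μg protein/lane, transferred to nitrocellulose and blocked with BSA. Blots probed overnight at 4 °C with anti-p53, then HRP secondary antibody, ECL detection; β-actin as loading control.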

[16] = Induction of apoptosis in human RC-58T/h/SA#4 cells assessed as CHOP expression at 20 uM after 24 hrs by immunoblotting analysis relative to untreated control; assay type: functional; summary of the method: as §3
[17] = Induction of apoptosis in human RC-58T/h/SA#4 cells assessed as p53 expression at 20 uM after 12 hrs by immunoblotting analysis relative to untreated control; assay type: functional; summary of the method: as §3
[18] = Induction of apoptosis in human RC-58T/h/SA#4 cells assessed as p53 expression at 20 uM after 18 hrs by immunoblotting analysis relative to untreated control; assay type: functional; summary of the method: as §3
[19] = Induction of apoptosis in human RC-58T/h/SA#4 cells assessed as CHOP expression at 20 uM after 6 hrs by immunoblotting analysis relative to untreated control; assay type: functional; summary of the method: as §3
Homo sapiens [20] = organism: Homo sapiens; test: Sensitization of TRAIL-induced apoptosis in human RC-58T/h/SA#4 cells at 20 uM after 24 hrs by annexin-V/propidium iodide staining-based flow cytometry relative to control; assay type: functional, cell-based
Summary of the method: (§4)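 RC-58T/h/SA#4 cells seeded at 1 × 10^5 cells/mL in 6-well plates and given 20 μM compound and/or 100 ng/mL TRAIL for 24 h. Cells washed in ice-cold PBS, labelled with annexin V Alexa Fluor 488 for 30 min at 4 °C in the dark, then with PI. Annexin V-positive fraction counted by flow cytometry; three independent experiments, means ± SD, Student's t-test.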

Homo sapiens [21] = organism: Homo sapiens; test: Induction of apoptosis in human RC-58T/h/SA#4 cells at 20 uM after 24 hrs by annexin-V/propidium iodide staining-based flow cytometry relative to control; assay type: functional, cell-based; summary of the method: as §4
[22] = Induction of apoptosis in human RC-58T/h/SA#4 cells assessed as accumulation at Sub-G1 phase at 20 uM after 24 hrs by annexin-V/propidium iodide staining-based flow cytometry (reference value: 4.8%); assay type: functional
[23] = Sensitization of TRAIL-induced apoptosis in human RC-58T/h/SA#4 cells assessed as Bax activation at 20 uM after 24 hrs by immunoblotting analysis relative to untreated control; assay type: functional
Summary of the method: (§5)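 Cells seeded at 5 × 10^4 cells/mL and cultured 24 h, then given 20 μM compound and/or 100 ng/mL TRAIL for 24 h. Whole-cell lysate made in Tris/NaCl/EDTA/NaF/pyrophosphate/PMSF/aprotinin buffer, 30 min on ice, protein measured by BCA. 12% SDS-PAGE at 10 μg/lane, nitrocellulose blot, primary antibodies (caspase-3, -8, -9, Bax, Bcl-2, PARP) overnight at 4 °C, HRP secondary, ECL.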

[24] = Induction of apoptosis in human RC-58T/h/SA#4 cells assessed as procaspase-3 activation at 20 uM after 24 hrs by immunoblotting analysis relative to untreated control; assay type: functional; summary of the method: as §5

Q: What does the source list for `CC(C)/C=C/C(=O)c1ccoc1`?
A: Ratio [1]: 0.7; Ratio [2]: 0.9; Ratio (Homo sapiens [3]): 1.2; Ratio [4]: 1.1; Ratio [5]: 1.3; Ratio [6]: 1.2; Ratio [7]: 1; Ratio [8]: 1.3; Ratio [9]: 1.3; Ratio [10]: 0.8; Ratio [11]: 1.1; Ratio [12]: 1; Activity (Homo sapiens [13]): Dose-dependent effect; Ratio [14]: 1.2; Ratio [15]: 1.2; Ratio [16]: 1.8; Ratio [17]: 1.8; Ratio [18]: 2.2; Ratio [19]: 1; Activity (Homo sapiens [20]): Active; Activity (Homo sapiens [21]): Active; Activity [22]: 10.1%; Ratio [23]: 1.8; Ratio [24]: 1
